# pIC50: −log10 of the molar value.
# Assays:
# [1] = tested on: Mycobacterium tuberculosis; test: Inhibition of Mycobacterium tuberculosis salicylate synthase expressed in Escherichia coli BL21 cells using chorismic acid as substrate assessed as residual activity at 100 uM by fluorimetric assay relative to control
# How it was run: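 Recombinant His-purified enzyme (IMAC plus gel filtration), 1–2 μM, in 50 mM Hepes pH 7.5, 5 mM MgCl₂ at 37 °C. Reaction started with chorismic acid at a subsaturating 50 μM. Compound tested at a fixed 100 μM. Fluorescence monitored at Ex 305 nm / Em 420 nm, and activity expressed as % residual activity.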
# [2] = tested on: Mycobacteroides abscessus; test: Inhibition of Mycobacterium abscessus ATCC 19977 salicylate synthase expressed in Escherichia coli BL21 (DE3) cells using chorismic acid as substrate assessed as residual activity at 100 uM by fluorimetric assay relative to control
# How it was run: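 Enzyme purified by IMAC and gel filtration, used at 1–2 μM in 50 mM Hepes pH 7.5 with 5 mM MgCl₂ at 37 °C. Reaction started with 50 μM chorismic acid; fluorescence read at Ex 305 / Em 420 nm. Compound tested at a fixed 100 μM; percent residual activity recorded.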
# [3] = Inhibition of Mycobacterium tuberculosis salicylate synthase expressed in Escherichia coli BL21 cells using chorismic acid as substrate by fluorimetric assay
# How it was run: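 Purified recombinant enzyme, 1–2 μM, in 50 mM Hepes pH 7.5, 5 mM MgCl₂ at 37 °C, with 50 μM chorismic acid. Fluorescence read at Ex 305 nm / Em 420 nm. Run only for compounds with residual activity below 30 % at 100 μM. Activity measured across 0.1–200 μM inhibitor and IC50 fitted as A[I] = A[0]·(1 − [I]/([I]+IC50)).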
# [4] = Inhibition of Mycobacterium abscessus ATCC 19977 salicylate synthase expressed in Escherichia coli BL21 (DE3) cells using chorismic acid as substrate by fluorimetric assay; set-up: species or system Mycobacteroides abscessus
# How it was run: (§1)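 Purified enzyme (IMAC plus gel filtration) at 1–2 μM in 50 mM Hepes pH 7.5, 5 mM MgCl₂, 37 °C, with 50 μM chorismic acid; fluorimetric read-out at Ex 305 / Em 420 nm. IC50 measured over 0.1–200 μM inhibitor for compounds leaving under 30 % residual activity at 100 μM, fitted as A[I] = A[0]·(1 − [I]/([I]+IC50)).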
# [5] = Inhibition of Mycobacterium abscessus ATCC 19977 salicylate synthase expressed in Escherichia coli BL21 (DE3) cells by fluorimetric assay; set-up: species or system Mycobacteroides abscessus; how it was run: as §1
# [6] = Cytotoxicity against human fibroblast assessed as viable cells at 10 uM incubated for 96 hrs by MTS assay relative to control; format: toxicity, cell-based; settings: human fibroblasts, read-out: Activity
# How it was run: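 Juvenile human foreskin fibroblasts grown in DMEM with 10 % FBS, 1 % L-glutamine and penicillin/streptomycin; 1 × 10⁴ cells/well, treated after 24 h at 0.5, 1, 5 and 10 μM. After 96 h, viability read by MTS at 490 nm and expressed as percent of untreated cells; three independent experiments.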
# [7] = Inhibition of Mycobacterium abscessus ATCC 19977 salicylate synthase expressed in Escherichia coli BL21 (DE3) cells using chorismic acid as substrate in presence of DTT by fluorimetric assay; set-up: species or system Mycobacteroides abscessus
# How it was run: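 IC50 determined in the standard fluorimetric chorismate assay (1–2 μM enzyme, 50 mM Hepes pH 7.5, 5 mM MgCl₂, 37 °C, 50 μM chorismic acid) with 100 μM DTT added to rule out cysteine reactivity.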
# [8] = Inhibition of Mycobacterium abscessus ATCC 19977 salicylate synthase expressed in Escherichia coli BL21 (DE3) cells using chorismic acid as substrate in presence of BSA by fluorimetric assay; set-up: species or system Mycobacteroides abscessus
# How it was run: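 IC50 determined in the standard fluorimetric chorismate assay (1–2 μM enzyme, 50 mM Hepes pH 7.5, 5 mM MgCl₂, 37 °C, 50 μM chorismic acid, Ex 305 / Em 420 nm) with 0.1 mg/mL BSA added.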
# [9] = Inhibition of Mycobacterium abscessus ATCC 19977 salicylate synthase expressed in Escherichia coli BL21 (DE3) cells using chorismic acid as substrate in presence of Triton X-100 by fluorimetric assay; set-up: species or system Mycobacteroides abscessus
# How it was run: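 IC50 determined in the standard fluorimetric chorismate assay (1–2 μM enzyme, 50 mM Hepes pH 7.5, 5 mM MgCl₂, 37 °C, 50 μM chorismic acid) with 0.01 % (v/v) Triton X-100 added as detergent.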
Structure (SMILES),Activity [1] [%],Activity [2] [%],pIC50 [3],pIC50 [4],also measured
Nc1cccc(-c2ccc(C(=O)O)o2)c1,65.8,48.3,,,
NC(=O)c1cccc(-c2ccc(C(=O)O)o2)c1,20.9,25.8,4.50,4.37,
O=C(O)c1ccc(-c2cccc(Cl)c2)o1,102,88.3,,,
Cc1cccc(-c2ccc(C(=O)O)o2)c1,104,54.7,,,
O=C(O)c1ccc(-c2ccc(C(F)(F)F)cc2C(F)(F)F)o1,,,,,pIC50 [5]: ~5.30
N#Cc1cccc(-c2ccc(C(=O)O)o2)c1,3.1,3.2,5.20,4.92,
CNC(=O)c1cccc(-c2ccc(C(=O)O)o2)c1,84,53.3,,,
COC(=O)c1ccc(-c2cccc(S(N)(=O)=O)c2)o1,,55.3,,,
NS(=O)(=O)c1ccccc1-c1ccc(C(=O)O)o1,,97.1,,,
O=C(O)c1ccc(-c2cccc(O)c2)o1,70.4,65,,,
NS(=O)(=O)c1ccc(-c2ccc(C(=O)O)o2)cc1,,16,,4.71,
O=C(O)c1cccc(-c2ccc(C(=O)O)o2)c1,27.2,33.3,4.45,,
O=C(O)c1ccc(-c2cccc(C(F)(F)F)c2)o1,42,35,,,
CS(=O)(=O)c1cccc(-c2ccc(C(=O)O)o2)c1,25.8,5.4,4.46,5.44,
NS(=O)(=O)c1cccc(-c2ccc(C(=O)O)o2)c1,28.6,0.6,4.40,5.59,"viability at 96 h, 10 µM [6]: 99.5%; pIC50 [7]: 5.48; pIC50 [8]: 5.55; pIC50 [9]: 5.55"
NS(=O)(=O)c1cccc(-c2cccc(C(=O)O)c2)c1,,89.4,,,

# From ChEMBL document CHEMBL5518184, “Structural basis for specific inhibition of salicylate synthase from Mycobacterium abscessus” (Eur J Med Chem, 2024)
